Data from ChEMBL document CHEMBL1287688 (Bioorg Med Chem, 2010).

Assays:
[1] = molecular target: T1, Glutamate NMDA receptor; GRIN1/GRIN2B (Homo sapiens, UniProt Q05586+Q13224); experiment: Displacement of [3H]ifenprodil from human recombinant NR1-1a/NR2B receptor expressed in mouse L(tk-) cells after 120 mins by scintillation counting; type: cell-based
[2] = molecular target: Sigma non-opioid intracellular receptor 1 (Cavia porcellus, UniProt Q60492); experiment: Displacement of [3H](+)-pentazocine from sigma1 receptor guinea pig brain after 180 mins scintillation counting
[3] = Displacement of [3H]di-o-tolylguanidine from sigma2 receptor rat liver membranes after 180 mins scintillation counting; type: cell membranes, Membrane
[4] = Half life in mouse liver microsomes; type: ADME, Microsome
In short: (§1)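 Test article incubated with liver microsomes prepared from mouse, rat and human; half-life determined.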

[5] = Half life in rat liver microsomes; type: ADME, Microsome; in short: as §1
[6] = Half life in human liver microsomes; type: ADME, Microsome; in short: as §1
[7] = molecular target: T1, Glutamate NMDA receptor; GRIN1/GRIN2B; experiment: Antagonist activity at human recombinant NR1-1a/NR2B receptor expressed in mouse L(tk-) cells assessed as inhibition of (S)-glutamate/glycine-stimulated excitotoxicity treated 30 mins before (S)-glutamate/glycine challenge measured after 4 hrs by LDH release assay; type: functional, cell-based
In short: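 L13-E6 mouse L(tk-) cells stably expressing NR1-1a/NR2B; compounds (1 nM-10 µM, in DMSO) preincubated 30 min, then (S)-glutamate plus glycine (10 µM each) added, 4 h further incubation. LDH in supernatant measured; 0% = no agonist with 100 µM ketamine, 100% = glutamate/glycine without ketamine. At least three experiments, six replicates per concentration; IC50 calculated from curves.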

[8] = Selectivity ratio of Ki for guinea pig sigma1 receptor to Ki for human recombinant NR1a/NR2B receptor
[9] = molecular target: T2, Amine oxidase [flavin-containing] A (Homo sapiens, UniProt P21397); experiment: Displacement of radiolabeled kynuramine from MAO-A at 1 to 3 uM
T2 sequence (P21397 whole entry): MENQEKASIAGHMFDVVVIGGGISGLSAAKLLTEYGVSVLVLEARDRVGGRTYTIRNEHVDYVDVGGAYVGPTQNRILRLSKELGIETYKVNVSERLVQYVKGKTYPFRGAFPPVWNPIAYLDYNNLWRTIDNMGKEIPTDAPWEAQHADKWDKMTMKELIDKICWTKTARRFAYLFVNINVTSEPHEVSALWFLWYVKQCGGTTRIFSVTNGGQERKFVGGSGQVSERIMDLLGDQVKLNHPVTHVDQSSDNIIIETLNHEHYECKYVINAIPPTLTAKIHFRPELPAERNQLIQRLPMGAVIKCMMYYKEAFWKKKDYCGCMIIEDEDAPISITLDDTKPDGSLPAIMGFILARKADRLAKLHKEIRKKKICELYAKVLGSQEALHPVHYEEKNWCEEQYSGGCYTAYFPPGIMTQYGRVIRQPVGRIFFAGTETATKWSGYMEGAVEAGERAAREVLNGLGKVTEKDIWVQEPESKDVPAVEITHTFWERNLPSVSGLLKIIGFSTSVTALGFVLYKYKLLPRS
In short: (§2)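 Broad radioligand competition screen against more than 100 receptors, transporters and enzymes, with test concentrations of 1-3 µM. Targets and radioligands are listed only in supplementary data. hERG IC50 was estimated.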

[10] = molecular target: T3, Amine oxidase [flavin-containing] B (Homo sapiens, UniProt P27338); experiment: Displacement of radiolabeled kynuramine from MAO-B at 1 to 3 uM; in short: as §2
T3 sequence (P27338 whole entry): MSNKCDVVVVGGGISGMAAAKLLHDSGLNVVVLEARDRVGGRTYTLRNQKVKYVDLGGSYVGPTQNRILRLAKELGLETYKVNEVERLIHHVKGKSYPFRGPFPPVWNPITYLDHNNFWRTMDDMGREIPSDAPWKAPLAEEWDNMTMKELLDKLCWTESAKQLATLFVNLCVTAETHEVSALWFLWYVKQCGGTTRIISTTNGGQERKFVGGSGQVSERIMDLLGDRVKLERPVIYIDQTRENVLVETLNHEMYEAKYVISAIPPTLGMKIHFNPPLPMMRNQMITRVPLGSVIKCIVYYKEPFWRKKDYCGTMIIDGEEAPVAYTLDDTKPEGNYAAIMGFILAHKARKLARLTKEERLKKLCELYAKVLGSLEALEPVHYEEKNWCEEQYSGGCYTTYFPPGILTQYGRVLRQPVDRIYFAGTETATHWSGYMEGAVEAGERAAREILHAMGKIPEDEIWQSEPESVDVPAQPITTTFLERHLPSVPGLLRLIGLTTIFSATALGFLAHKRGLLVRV

[11] = molecular target: T4, UDP-glucuronosyltransferase 1A1 (Homo sapiens, UniProt P22309); experiment: Displacement of radiolabeled scopoletin from UGT1A1 at 1 to 3 uM; in short: as §2
T4 sequence (P22309 whole entry): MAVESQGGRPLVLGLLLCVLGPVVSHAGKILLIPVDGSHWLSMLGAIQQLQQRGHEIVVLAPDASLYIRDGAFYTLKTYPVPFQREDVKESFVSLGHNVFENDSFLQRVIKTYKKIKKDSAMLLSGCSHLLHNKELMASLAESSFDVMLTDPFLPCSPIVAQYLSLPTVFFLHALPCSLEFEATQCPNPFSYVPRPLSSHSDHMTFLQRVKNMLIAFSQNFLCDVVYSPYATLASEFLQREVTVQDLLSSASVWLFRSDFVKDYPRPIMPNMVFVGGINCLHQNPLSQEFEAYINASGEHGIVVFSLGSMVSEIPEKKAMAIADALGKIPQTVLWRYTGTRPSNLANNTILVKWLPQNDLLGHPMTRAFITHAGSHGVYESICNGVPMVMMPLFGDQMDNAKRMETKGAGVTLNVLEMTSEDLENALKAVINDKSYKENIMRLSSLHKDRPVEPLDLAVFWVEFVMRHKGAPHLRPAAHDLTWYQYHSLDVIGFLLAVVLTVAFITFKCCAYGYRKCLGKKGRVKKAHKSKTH

Mus musculus [12] = experiment: Toxicity in mouse assessed as unusual reactions at 1 to 100 mg/kg, ip after 24 hrs; type: organism-based; parameters: dose 1-100 mg/kg, route intraperitoneal; conditions: in vivo
In short: (§3)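 Mice (Irwin test) received increasing intraperitoneal doses of 1-100 mg/kg body weight. Behaviour was then observed for 24 h.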

Mus musculus [13] = experiment: Toxicity in mouse assessed as diarrhea at 100 mg/kg, ip after 30 mins; type: organism-based; parameters: dose 100 mg/kg, route intraperitoneal; conditions: in vivo, 0.5 h; in short: as §3

Chain of Sigma non-opioid intracellular receptor 1 (Q60492 whole entry): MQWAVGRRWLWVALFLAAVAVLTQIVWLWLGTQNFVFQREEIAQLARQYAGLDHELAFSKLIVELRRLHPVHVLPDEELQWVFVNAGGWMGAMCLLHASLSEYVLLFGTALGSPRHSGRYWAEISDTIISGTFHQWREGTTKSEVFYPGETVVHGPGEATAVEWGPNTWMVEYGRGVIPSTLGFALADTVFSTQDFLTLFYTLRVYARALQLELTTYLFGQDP
T1 sequence (Q13224 whole entry, other chains not shown): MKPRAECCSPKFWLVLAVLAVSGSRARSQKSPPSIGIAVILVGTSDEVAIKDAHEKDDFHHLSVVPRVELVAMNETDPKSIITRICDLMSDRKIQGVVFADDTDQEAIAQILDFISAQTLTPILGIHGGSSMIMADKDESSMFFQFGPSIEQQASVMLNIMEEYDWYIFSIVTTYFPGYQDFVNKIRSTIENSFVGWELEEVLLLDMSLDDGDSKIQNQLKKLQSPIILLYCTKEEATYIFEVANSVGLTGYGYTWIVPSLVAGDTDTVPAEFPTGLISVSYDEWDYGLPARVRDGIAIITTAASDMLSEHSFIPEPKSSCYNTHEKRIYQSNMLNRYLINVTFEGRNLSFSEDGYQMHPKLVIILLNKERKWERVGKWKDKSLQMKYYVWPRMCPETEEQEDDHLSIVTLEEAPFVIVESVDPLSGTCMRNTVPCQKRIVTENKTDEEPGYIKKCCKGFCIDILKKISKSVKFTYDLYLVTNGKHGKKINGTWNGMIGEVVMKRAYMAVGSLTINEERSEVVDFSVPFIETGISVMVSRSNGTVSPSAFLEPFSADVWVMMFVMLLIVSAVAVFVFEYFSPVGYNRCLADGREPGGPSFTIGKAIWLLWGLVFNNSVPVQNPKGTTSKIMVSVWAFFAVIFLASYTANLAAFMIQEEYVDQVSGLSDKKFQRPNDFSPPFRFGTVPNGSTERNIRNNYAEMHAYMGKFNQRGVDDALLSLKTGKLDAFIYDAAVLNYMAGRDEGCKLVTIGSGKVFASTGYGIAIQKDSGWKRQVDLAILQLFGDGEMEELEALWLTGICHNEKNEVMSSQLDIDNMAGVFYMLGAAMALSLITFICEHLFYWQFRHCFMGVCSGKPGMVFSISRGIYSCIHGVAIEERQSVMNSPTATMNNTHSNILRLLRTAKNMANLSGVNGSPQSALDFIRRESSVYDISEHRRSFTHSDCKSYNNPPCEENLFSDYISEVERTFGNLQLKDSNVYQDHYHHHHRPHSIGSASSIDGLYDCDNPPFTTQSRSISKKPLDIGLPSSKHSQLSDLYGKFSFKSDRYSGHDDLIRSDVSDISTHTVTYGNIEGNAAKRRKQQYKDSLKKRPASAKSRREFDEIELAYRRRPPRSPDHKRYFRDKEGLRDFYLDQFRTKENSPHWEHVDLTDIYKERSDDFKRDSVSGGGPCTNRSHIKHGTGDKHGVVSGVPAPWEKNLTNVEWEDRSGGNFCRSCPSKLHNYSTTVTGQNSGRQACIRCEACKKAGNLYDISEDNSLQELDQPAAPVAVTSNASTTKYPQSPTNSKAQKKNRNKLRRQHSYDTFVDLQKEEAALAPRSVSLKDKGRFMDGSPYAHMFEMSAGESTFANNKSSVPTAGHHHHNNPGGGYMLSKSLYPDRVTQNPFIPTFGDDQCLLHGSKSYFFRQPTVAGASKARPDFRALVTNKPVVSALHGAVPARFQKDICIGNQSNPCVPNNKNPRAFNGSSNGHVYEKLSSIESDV

Row | Compound | Ki [1] | Ki [2] | Ki [3] | also measured
1 | CC1(C)COC(CCCN2CCc3cc(OCc4ccccc4)ccc3C(O)C2)(c2ccc(C(C)(C)C)cc2)OC1 (racemic) | > 1000 nM | > 1000 nM | 900 nM | 
2 | Oc1ccc2c(c1)CCN(CCCOc1ccccc1)CC2O (racemic) | 20 nM | 170 nM | 5.9 nM | 
3 | Oc1ccc2c(c1)CCN([C@H]1CC[C@H](c3ccccc3)CC1)CC2O (mixture of isomers) | 9 nM | 200 nM | 8.9 nM | 
4 | CC1(C)COC(CCCN2CCc3cc(OCc4ccccc4)ccc3C(O)C2)(c2ccc(F)cc2)OC1 (racemic) | 1420 nM | > 1000 nM | > 1000 nM | 
5 | OC1CN(C2COC(c3ccccc3)OC2)CCc2cc(OCc3ccccc3)ccc21 (racemic) | 1000 nM | 186 nM | > 1000 nM | 
6 | COc1ccc(C2(CCCN3CCc4cc(OCc5ccccc5)ccc4C(O)C3)OCC(C)(C)CO2)cc1 (racemic) | 661 nM | > 1000 nM | > 1000 nM | 
7 | O=C(c1ccccc1)N1CCC(N2CCc3cc(OCc4ccccc4)ccc3C(O)C2)CC1 (racemic) | > 1000 nM | > 1000 nM | > 1000 nM | 
8 | OC1CN(Cc2ccc(N3CCCCC3)cc2)CCc2cc(OCc3ccccc3)ccc21 (racemic) | 1310 nM | 604 nM | 6430 nM | 
9 | OC(CN1CCC(Cc2ccc(F)cc2)CC1)c1ccc(Cl)cc1 (configuration not stated) [ELIPRODIL] | 13 nM |  |  | 
10 | Oc1ccc2c(c1)CCN([C@H]1CO[C@H](c3ccccc3)OC1)CC2O (mixture of isomers) | > 1000 nM | > 1000 nM | > 1000 nM | 
11 | CC(C(O)c1ccc(O)cc1)N1CCC(Cc2ccccc2)CC1 (configuration not stated) [IFENPRODIL] |  |  |  | half-life [4]: < 5 min; half-life [5]: < 1 min; half-life [6]: 5 min
12 | COc1ccc(C(=O)CCCN2CCc3cc(OCc4ccccc4)ccc3C(O)C2)cc1 (racemic) | > 1000 nM | > 1000 nM | 4500 nM | 
13 | OC1CN(CCCCc2ccccc2)CCc2cc(OCc3ccccc3)ccc21 (racemic) | 187 nM |  | 1050 nM | 
14 | Oc1ccc2c(c1)CCN(C1CCC3(CC1)OCCO3)CC2O (racemic) | > 1000 nM | > 1000 nM | 658 nM | 
15 | O=S(=O)(CCCN1CCc2cc(O)ccc2C(O)C1)c1ccccc1 (racemic) | > 1000 nM | > 1000 nM | 653 nM | 
16 | OC1CN(CCCOc2ccccc2)CCc2cc(OCc3ccccc3)ccc21 (racemic) | 93 nM | 193 nM | 945 nM | 

Row | Compound | Ki [1] | Ki [2] | Ki [3] | also measured
17 | OC1CN([C@H]2CC[C@H](c3ccccc3)CC2)CCc2cc(OCc3ccccc3)ccc21 (some centres not stated) | 388 nM | 386 nM | > 1000 nM | 
18 | O=C(CCCN1CCc2cc(OCc3ccccc3)ccc2C(O)C1)c1ccc(F)cc1 (racemic) | 151 nM | 293 nM | 1050 nM | 
19 | Oc1ccc2c(c1)CCN([C@H]1CC[C@@H](c3ccccc3)CC1)CC2O (mixture of isomers) | 3.3 nM | 123 nM | 8.6 nM | IC50 [7]: 12100 nM
20 | OC1CN([C@H]2CC[C@@H](c3ccccc3)CC2)CCc2cc(OCc3ccccc3)ccc21 (some centres not stated) | 139 nM | 10 nM | 311 nM | Ratio Ki [8]: 14
21 | O=C(c1ccccc1)N1CCC(N2CCc3cc(O)ccc3C(O)C2)CC1 (racemic) | 204 nM | > 1000 nM | 98 nM | 
23 | O=C(CCCN1CCc2cc(O)ccc2C(O)C1)c1ccc(F)cc1 (racemic) | 36 nM | 1050 nM | 33 nM | 
24 | OC1CN(C2CCC3(CC2)OCCO3)CCc2cc(OCc3ccccc3)ccc21 (racemic) | 1120 nM |  | 753 nM | 
25 | CC(C)(C)c1ccc(C(=O)CCCN2CCc3cc(OCc4ccccc4)ccc3C(O)C2)cc1 (racemic) | 644 nM | > 1000 nM | > 1000 nM | 
26 | CN(Cc1ccccc1)C(=O)CN1CCc2cc(O)ccc2C(O)C1 (racemic) | > 1000 nM |  | 1580 nM | 
27 | Oc1ccc2c(c1)CCN(CCCCc1ccccc1)CC2O (racemic) | 14 nM |  | 18000 nM | Activity [9]: Not Active; Activity [10]: Not Active; Activity [11]: Not Active; IC50 [7]: 18.4 nM; half-life [4]: 28 min; half-life [5]: < 3 min; half-life [6]: 21 min; Activity (Mus musculus [12]): Non-toxic; Activity (Mus musculus [13]): Toxic
28 | CN(Cc1ccccc1)C(=O)CN1CCc2cc(OCc3ccccc3)ccc2C(O)C1 (racemic) | 377 nM | > 1000 nM | 2960 nM | 
29 | OC1CN(Cc2cccc(-c3ccccc3)c2)CCc2cc(OCc3ccccc3)ccc21 (racemic) | 1210 nM | > 1000 nM | > 1000 nM | 
30 | OC1CN(CCCSc2ccccc2)CCc2cc(OCc3ccccc3)ccc21 (racemic) | 41 nM |  | 653 nM | 
31 | COc1ccc2c(c1)CCN(CCCCc1ccccc1)CC2O (configuration not stated) | 5.4 nM |  | 554 nM | IC50 [7]: 360 nM
32 | O=S(=O)(CCCN1CCc2cc(OCc3ccccc3)ccc2C(O)C1)c1ccccc1 (racemic) | 37 nM |  | 3040 nM | 
